Measured values reported in ChEMBL document CHEMBL1122673, “Synthesis of a novel series of (aryloxy)propanolamines: new selective beta 2-blocking agents” (J Med Chem, 1984).
pEC50: −log10 of the molar value.

Experiments:
Cavia porcellus [1] = organism: Cavia porcellus; assay: (§1) In vitro evaluation on guinea pig trachea. EC50 which is the molar concentration required to give 50% inhibition of the isoproterenol response (1x10E-6M) was determined.; assay type: functional; conditions: read-out: ED50 (the source's name)
In short: (§2)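 Isolated guinea pig tracheal spirals were held at 1.50 g initial tension (resting 0.4–0.6 g) in Tyrode at 37 °C, gassed with O2/CO2 95:5, and contracted with acetylcholine 3 × 10^-6 M. Antagonist was added 15 min before Ach. Isoproterenol 3 × 10^-8 to 3 × 10^-6 M was added at maximal contraction.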

Cavia porcellus [2] = organism: Cavia porcellus; assay: as §1; assay type: functional, organism-based
In short: as §2, with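 “contraction. EC50 came from four points, with ≥4 preparations per group.” for “contraction.”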

[3] = Compound was determined for heart rate with respect to propanol; assay type: functional
In short: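 Urethane-anesthetized animals (1.25 g/kg ip). Carotid blood pressure was recorded, and heart rate was taken from pulse pressure. Three isoproterenol doses (10 µg/kg iv) set the control mean heart-rate rise and diastolic fall. Antagonist was given as four cumulative iv doses, with isoproterenol 10 min after each. The next dose followed return to baseline. Groups of ≥4 animals.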

| SMILES | pEC50 (Cavia porcellus [1]) | pEC50 (Cavia porcellus [2]) | Ratio [3] |
| --- | --- | --- | --- |
| CC(C)(C)NCC(O)COc1cccc2c1[C@]1(O)CCCC[C@H]21 (some centres undefined) | 6.94 | – | – |
| CC(C)NCC(O)COc1ccc2c(c1)[C@@H]1CCCC[C@H]21 (some centres undefined) | – | 6.30 | – |
| CCCC(=O)Nc1ccc(OCC(O)CNC(C)C)c2c1[C@H]1CCCCC[C@@H]21 (some centres undefined) | 6.47 | – | – |
| CC(C)NCC(O)COc1cccc2c1[C@]1(O)CCCCC[C@H]21 (some centres undefined) | 6.89 | – | – |
| CC(C)(C)NCC(O)COc1ccc2c(c1)[C@@H]1CCCC[C@H]21 (some centres undefined) | – | 6.70 | – |
| CC(C)(C)NCC(O)COc1cccc2c1[C@]1(O)CCCCC[C@H]21 (some centres undefined) | 8.26 | – | 0.08 |
| CC(C)NCC(O)COc1ccc2c(c1)[C@@H]1CCCCC[C@H]21 (some centres undefined) | – | 6.38 | 0.02 |
| COc1ccc(CCNCC(O)COc2cccc3c2[C@]2(O)CCCCC[C@H]32)cc1OC (some centres undefined) | 5.15 | – | – |
| CC(C)NCC(O)COc1cccc2c1[C@@H]1CCCCC[C@H]21 (some centres undefined) | – | 8.70 | 0.46 |
| CC(C)(C)NCC(O)COc1cccc2c1[C@@H]1CCCCC[C@]21O (some centres undefined) | 8.90 | – | 0.42 |
| CC(C)(C)NCC(O)COc1cccc2c1[C@@H]1CCCCC[C@H]21 (some centres undefined) | – | 7.34 | 0.57 |
| COc1ccc(CCNCC(O)COc2cccc3c2[C@@H]2CCCCC[C@]32O)cc1OC (some centres undefined) | 6.59 | – | 0.68 |
| CC(C)(C)NCC(O)COc1ccc2c(c1)[C@@H]1CCCCC[C@H]21 (some centres undefined) | 5.86 | – | – |
| CC(C)NCC(O)COc1cccc2c1[C@@H]1CCCC[C@H]21 (some centres undefined) | – | 7.15 | – |
| CC(C)NCC(O)COc1cccc2c1[C@@H]1CCCCC[C@]21O (some centres undefined) | 8.89 | – | 0.8 |
| COc1ccc(CCNCC(O)COc2cccc3c2[C@@H]2CCCCC[C@H]32)cc1OC (some centres undefined) | – | 5.96 | – |
| CC(C)NCC(O)COc1ccc2ccccc2c1 (centres undefined) | 7.26 | – | – |
